Assays:
[1] = species: Rattus norvegicus; assay: Effect on in vitro myocardial electrical activity (arrhythmia score) at 5 uM; format: functional, Myocardium
[2] = species: Rattus norvegicus; assay: Evaluated for the interaction with 0.2 mM of the stable free radical DPPH.; format: functional
Method in brief: (§1)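 Compounds were reacted with the stable free radical DPPH at 0.2 mM. The IC50 (mM) is the concentration that reacts with half of the radical.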

[3] = species: Rattus norvegicus; assay: Inhibition of in vitro peroxidation (LP) of rat Hepatic microsomal membrane lipid; format: functional
Method in brief: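 Rat liver microsomal membranes were subjected to lipid peroxidation induced by ferrous ions and ascorbate. Values are mean ± SEM, n = 3.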

[4] = species: Rattus norvegicus; assay: Effect on in vitro accumulation of MDA content in heart, at conc of 5 uM; format: functional
[5] = species: Rattus norvegicus; assay: The compound was evaluated for the interaction with 0.2 mM of the stable free radical DPPH; format: functional; method in brief: as §1
[6] = species: Rattus norvegicus; assay: Effect of compound on in vitro accumulation of MDA content in heart at concentration of 5 uM; format: functional

Row | IC50 [2] | IC50 [3] | IC50 [5] | Structure (SMILES) | Arrhythmia score [1] | MDA content [4] | MDA content [6]
1 | > 400 µM | > 1000 µM |  | O=C(O)CCCCC1CCSS1 (stereo not drawn) [LIPOIC ACID, ALPHA] | 6.3 | 1.03 µM (g of tissue)-1 | 
2 | 20 µM | 2.58 µM |  | Cc1c(C)c2c(c(C)c1O)CCC(C)(C(=O)Nc1ccc3c(c1)Cc1cc(NC(=O)CCCCC4CCSS4)ccc1-3)O2 (stereo not given) |  |  | 
3 |  | 24.8 µM | 45 µM | Cc1c(C)c2c(c(C)c1O)CCC(C)(C(=O)O)O2 (stereo not given) [TROLOX] | 3.15 |  | 1.07 uM (g of tissue)-1
